Data on 16 compounds can be found in ChEMBL document CHEMBL3576826, “New Monocyclic, Bicyclic, and Tricyclic Ethynylcyanodienones as Activators of the Keap1/Nrf2/ARE Pathway and Inhibitors of Inducible Nitric Oxide Synthase” (J Med Chem, 2015).

In general, IC50 refers to the concentration needed to halve the response being measured.

Experiment [1] concerns the target Kelch-like ECH-associated protein 1/Nuclear factor erythroid 2-related factor 2 (Mus musculus) (UniProt Q60795+Q9Z2X8). Put plainly: Activation of Keap1/Nrf2/ARE pathway in mouse Hepa-1c1c7 cells assessed as double induction of NQO1 specific activity after 48 hrs by bicinchoninic acid assay. Format: cell-based. The gist of the method:
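Hepa1c1c7 cells, 10000 per well, grown 24 h, then exposed to increasing concentrations for 48 h. Lysed; protein by BCA assay; NQO1 specific activity measured. CD = concentration doubling NQO1 specific activity, used as inducer potency. Eight replicate wells per concentration; SD 5–10%.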

Experiment [2] has as its target T1, Nitric oxide synthase, inducible (Mus musculus, UniProt P29477).
T1 sequence (P29477 whole entry): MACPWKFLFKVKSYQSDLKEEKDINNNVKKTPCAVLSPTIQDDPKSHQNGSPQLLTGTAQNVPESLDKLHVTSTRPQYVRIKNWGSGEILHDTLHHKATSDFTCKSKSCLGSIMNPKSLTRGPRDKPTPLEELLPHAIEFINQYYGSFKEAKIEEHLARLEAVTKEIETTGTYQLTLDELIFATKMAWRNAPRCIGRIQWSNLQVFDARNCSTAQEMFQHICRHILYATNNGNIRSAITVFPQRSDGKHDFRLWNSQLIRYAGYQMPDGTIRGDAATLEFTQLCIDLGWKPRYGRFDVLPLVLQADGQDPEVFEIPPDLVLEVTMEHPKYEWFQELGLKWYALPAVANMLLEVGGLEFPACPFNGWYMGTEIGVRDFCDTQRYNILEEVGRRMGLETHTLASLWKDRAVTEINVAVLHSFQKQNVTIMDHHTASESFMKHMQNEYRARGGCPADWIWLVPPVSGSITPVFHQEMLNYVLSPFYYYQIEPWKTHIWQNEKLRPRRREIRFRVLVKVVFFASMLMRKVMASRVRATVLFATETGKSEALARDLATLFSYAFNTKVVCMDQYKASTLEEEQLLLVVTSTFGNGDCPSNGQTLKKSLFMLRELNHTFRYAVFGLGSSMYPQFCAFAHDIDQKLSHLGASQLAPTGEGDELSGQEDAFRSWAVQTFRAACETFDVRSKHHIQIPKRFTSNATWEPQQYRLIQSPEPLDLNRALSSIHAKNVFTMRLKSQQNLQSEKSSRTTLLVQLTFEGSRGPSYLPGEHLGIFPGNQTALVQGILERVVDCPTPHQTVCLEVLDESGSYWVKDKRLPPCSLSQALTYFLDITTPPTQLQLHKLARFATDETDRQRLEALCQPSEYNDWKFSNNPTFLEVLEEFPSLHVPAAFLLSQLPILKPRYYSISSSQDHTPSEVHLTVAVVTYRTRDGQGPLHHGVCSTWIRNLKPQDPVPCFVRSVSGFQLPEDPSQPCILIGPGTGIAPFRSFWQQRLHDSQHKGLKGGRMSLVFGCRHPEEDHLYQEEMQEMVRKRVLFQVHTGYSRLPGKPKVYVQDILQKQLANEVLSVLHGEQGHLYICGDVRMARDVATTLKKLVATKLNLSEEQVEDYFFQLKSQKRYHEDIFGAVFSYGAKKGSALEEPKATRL
Kind of experiment: Inhibition of iNOS in LPS-stimulated mouse RAW264.7 cells assessed as inhibition of nitric oxide production after 48 hrs by Griess assay. Format: cell-based.

Sequence of Kelch-like ECH-associated protein 1/Nuclear factor erythroid 2-related factor 2 (Mus musculus) (Q60795 whole entry, looked up): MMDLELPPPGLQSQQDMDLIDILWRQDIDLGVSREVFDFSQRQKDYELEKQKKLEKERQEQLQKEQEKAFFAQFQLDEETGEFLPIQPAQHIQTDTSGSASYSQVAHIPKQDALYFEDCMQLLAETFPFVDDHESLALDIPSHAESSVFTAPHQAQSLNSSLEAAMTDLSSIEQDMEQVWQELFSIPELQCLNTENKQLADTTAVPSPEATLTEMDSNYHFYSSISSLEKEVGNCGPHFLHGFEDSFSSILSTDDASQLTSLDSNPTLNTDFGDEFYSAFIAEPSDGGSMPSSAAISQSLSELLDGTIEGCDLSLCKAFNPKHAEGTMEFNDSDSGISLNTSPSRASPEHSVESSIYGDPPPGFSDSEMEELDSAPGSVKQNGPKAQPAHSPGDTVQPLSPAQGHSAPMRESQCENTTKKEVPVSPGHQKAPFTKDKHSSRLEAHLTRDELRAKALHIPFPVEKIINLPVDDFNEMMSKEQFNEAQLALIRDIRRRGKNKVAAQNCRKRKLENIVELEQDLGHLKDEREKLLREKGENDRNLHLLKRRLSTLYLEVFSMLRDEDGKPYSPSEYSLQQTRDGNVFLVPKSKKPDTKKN
Sequence of Kelch-like ECH-associated protein 1/Nuclear factor erythroid 2-related factor 2 (Mus musculus) (Q9Z2X8 whole entry, looked up): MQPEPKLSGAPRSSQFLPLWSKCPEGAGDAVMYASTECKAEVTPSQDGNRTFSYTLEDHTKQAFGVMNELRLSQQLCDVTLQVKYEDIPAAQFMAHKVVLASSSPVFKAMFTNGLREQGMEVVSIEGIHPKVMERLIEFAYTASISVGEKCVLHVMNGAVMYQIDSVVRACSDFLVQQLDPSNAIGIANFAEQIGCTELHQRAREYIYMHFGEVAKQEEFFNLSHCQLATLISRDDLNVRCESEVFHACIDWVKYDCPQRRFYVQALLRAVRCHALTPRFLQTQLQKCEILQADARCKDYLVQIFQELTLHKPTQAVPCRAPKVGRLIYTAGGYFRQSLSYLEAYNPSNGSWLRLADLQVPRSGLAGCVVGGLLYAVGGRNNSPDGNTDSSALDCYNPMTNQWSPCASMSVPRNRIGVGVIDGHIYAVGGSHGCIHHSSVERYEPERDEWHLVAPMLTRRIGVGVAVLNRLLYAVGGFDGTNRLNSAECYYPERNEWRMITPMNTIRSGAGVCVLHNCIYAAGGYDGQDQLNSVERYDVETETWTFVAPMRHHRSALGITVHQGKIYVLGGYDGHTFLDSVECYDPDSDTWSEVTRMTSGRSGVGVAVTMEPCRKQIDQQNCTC

For `C#CC1(C=C)C=CC(=O)C(C#N)=C1` (stereo not drawn), the CD in experiment [1] came to 20 nM. Also, the 50% inhibitory concentration (IC50) in experiment [2] (raw264.7) is 16 nM.

For the compound `C#CC12C=C(C#N)C(=O)C=C1CCC2` (stereo not drawn), in experiment [1], the CD amounted to 56 nM. For the same compound, the IC50 in experiment [2] (raw264.7) was 160 nM. Consider `C#CC1(CC)C=CC(=O)C(C#N)=C1` (stereo not drawn), for which the CD in experiment [1] was 42 nM.

For the compound `C#CC1(C#C)C=CC(=O)C(C#N)=C1`, the CD in experiment [1] stood at 180 nM. Besides, the half-inhibitory concentration (IC50) in experiment [2] (raw264.7) was 210 nM. Taken in the same sequence, the figures for `C#CC12C=C(C#N)C(=O)C=C1c1c(C)cccc1CC2` (stereo not drawn) were 1800 nM and 940 nM. Take `C#CC12C=C(C#N)C(=O)C=C1c1ccccc1CC2` (stereo not drawn): the CD in experiment [1] came out at 150 nM. For the compound `C#CC12C=C(C#N)C(=O)C=C1c1c(Br)cccc1CC2` (stereo not drawn), the CD in experiment [1] was determined as 1300 nM. Further, in experiment [2] (raw264.7), the IC50 is 650 nM. Taken in the same sequence, the figures for `C#CC12C=C(C#N)C(=O)C=C1c1c(Cl)cccc1C2` (stereo not drawn) were 130 nM and 800 nM. For `C#CC1(C)C=CC(=O)C(C#N)=C1` (stereo not drawn), the CD in experiment [1] was 21 nM. The 50% inhibitory concentration (IC50) in experiment [2] (raw264.7) was found to be 18 nM. With `C#CC1(C)C=C(C#N)C(=O)c2ccccc21` (stereo not drawn), in experiment [1], the CD was found to be 220 nM. Turning to `C#CC12C=C(C#N)C(=O)C=C1C(C)(C)CC2` (stereo not drawn), the CD in experiment [1] amounted to 100 nM. For the same compound, the half-maximal inhibitory concentration (IC50) in experiment [2] (raw264.7) came out at 200 nM. For `C#C[C@]12C=C(C#N)C(=O)C=C1[C@@]1(C)C=C(C#N)C(=O)C(C)(C)[C@@H]1CC2` (racemic), the CD in experiment [1] came out at 0.9 nM. The IC50 in experiment [2] (raw264.7) came out at 1 nM. `C[S+]([O-])CCCCN=C=S` (stereo not drawn) [SULFORAPHANE]: the CD in experiment [1] is 200 nM. In addition, the IC50 in experiment [2] turned out to be 400 nM. As to `C#CC12C=C(C#N)C(=O)C=C1c1ccccc1C2` (stereo not drawn), in experiment [1], the CD stood at 41 nM. In experiment [2] (raw264.7), the IC50 came out at 380 nM.

Turning to `C#CC12C=C(C#N)C(=O)C=C1c1c(Cl)cccc1CC2` (stereo not drawn), the CD in experiment [1] is 900 nM.

On to `CC1(C)CC[C@]2(C(=O)O)CC[C@]3(C)[C@H](C(=O)C=C4[C@@]5(C)C=C(C#N)C(=O)C(C)(C)[C@@H]5CC[C@]43C)[C@@H]2C1` [BARDOXOLONE], for which the CD in experiment [1] was 2.3 nM. Moreover, in experiment [2] (raw264.7), the IC50 is 23 nM.
